This sample holds only a part of the variants without activity.
B1: tRNA (parent)
chain: GUUCCGUUGGCGUAAUGGUAACGCGUCUCCCUCCUAAGGAGAAGACUGCGGGUUCGAGUCCCGUACGGAACG

Variants of: B1
Assay: yeast fitness relative to wild type (ratio to wild type); higher = fitter; tRNA-Arg(CCU), competitive growth, 37 C, YPD
In short: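 For this measurement, the tRNA-Arg(CCU) gene was varied by chemical synthesis at a 3% per-site mutation rate across 69 sites, and each variant was placed at the native genomic locus in Saccharomyces cerevisiae. The pooled strains went through a 24-hour competition in YPD at 37°C in six parallel replicates, with amplicons from start and end populations read by 100-nucleotide paired-end sequencing. Darwinian fitness relative to wild type followed from the change in each genotype's frequency. Genotypes needed ≥ 100 starting reads, and estimates < 0.5 were set to 0.5.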

Row | Variant | yeast fitness
1 | U16A G67A | 0.926
2 | C4A U16A | 0.823
3 | C34G A42C G51C | 0.525
4 | U3C G6C A14U G25A G38A U47A C60G | 0.558
5 | U26G C27U C49U C66U | 0.577
6 | C5A U7C U19A G38C A42G | ≤ 0.5
7 | U3G A69C | 0.867
8 | A15G C62U A69C | 0.829
9 | U7C U16C | 0.831
10 | G48C U53C | 0.694
11 | A14U U16A C31G U47C G68C | ≤ 0.5
12 | A21G C22U G63A | 0.572
13 | C4U C27U A45C G48A G56C | 0.612
14 | C11A C24U G67C A70G | ≤ 0.5
15 | G9C C49U A57G | 0.615
16 | U13A C29G C46G | 0.583
17 | G17C G39C | 0.59
18 | G17A C24G C33G C60U | ≤ 0.5
19 | C4G U8C A15G C22G G23A C49A | ≤ 0.5
20 | A45C A57U C60U A65C | ≤ 0.5
21 | G10A G17A C29A C34G A43C C60G | ≤ 0.5

Row | Variant | yeast fitness
22 | G18A A20U C62A A70C | 0.552
23 | C11A U59A | 0.629
24 | C22G U28A C31G A45G C55A G68C | ≤ 0.5
25 | C30G A36U | 0.538
26 | C11G G18C U26C C31G C46U C55U | ≤ 0.5
27 | C33U G50A G52C A65C | 0.564
28 | C5U A20U U28G U32G C34G | ≤ 0.5
29 | U26C C29U C61U | ≤ 0.5
30 | A36G U53A | 0.754
31 | C60G C61A A69G | 0.586
32 | C29G C60A G67A | ≤ 0.5
33 | C4U C11G C34U | 0.551
34 | C33G A36U A57C | ≤ 0.5
35 | A42U G63A G68C A69C | ≤ 0.5
36 | G12C A20U C22G G50A | ≤ 0.5
37 | C4G C11A U35A A45G C49U U59G G67U | ≤ 0.5
38 | G6A C33A A37C | ≤ 0.5
39 | U16G C61U C66G | 0.569
40 | A14C C60G C66U G68A | ≤ 0.5
41 | A14G G23A A70C | ≤ 0.5
42 | C4G G25A A45G | ≤ 0.5

Row | Variant | yeast fitness
43 | C11U C27U C31A U35C C55G C62U C66U A70C | ≤ 0.5
44 | A20C G23A C29U A36C A43C | ≤ 0.5
45 | C22G C30A C49A A69U | ≤ 0.5
46 | C31U A40C C55G G68A A69U | 0.581
47 | U7C A42G | 0.716
48 | C30U A65U C66G | ≤ 0.5
49 | C5G G6A G50C | 0.608
50 | G9C A15U C24U U53G C62G | ≤ 0.5
51 | G58C C61U | 0.887
52 | G6C A37G A70C | ≤ 0.5
53 | G6C A69U | 0.976
54 | G52A U59A C61A | ≤ 0.5
55 | C22A C24G A36C C66U | 0.692
56 | G9A U16A A42C U53C A65C | ≤ 0.5
57 | G6A A15C U16A A21G U26A C30U C61A A69U | ≤ 0.5
58 | C5G G18A C55A | ≤ 0.5
59 | C11U U26A C34G G68C | ≤ 0.5
60 | U16C U26C A40C A43G G44A | ≤ 0.5
61 | U8A A14C C24U U26A U28G U54G | ≤ 0.5
62 | C4G G41A A45U G56C | ≤ 0.5
63 | G6C U16A G18C C22G C49U | ≤ 0.5

Row | Variant | yeast fitness
64 | C5A C31G G56C G58C | ≤ 0.5
65 | C5A G51C G63C A65C | ≤ 0.5
66 | A20U G25C C49G A65C A70U | ≤ 0.5
67 | C22G G58U | 1.05
68 | A20C C30G A40G | ≤ 0.5
69 | G6C A37U A57C A69U A70C | ≤ 0.5
70 | C11G C27U A36U G48C C49U | 0.717
71 | C22U U26A U47C | ≤ 0.5
72 | C4U C34A A43U U47C C62G C66A | ≤ 0.5
73 | G10A G12C C31U | 0.62
74 | G9A G38C | 0.758
75 | C11A U13G C24G C34G G52A | ≤ 0.5
76 | C4A C31A C33U | ≤ 0.5
77 | A14U A40C C62A C66U | 0.603
78 | C11U U13C A43C | 0.682
79 | C30G A57G G63A | ≤ 0.5
80 | A15C A43C | 0.609
81 | A42C A45G | 0.95
82 | A21C C27A C33U | 0.906
83 | C34G C49G C61U A70C | ≤ 0.5
84 | G9A A65G G68C | 0.594

— the RNAGym collection of RNA variant scans (doi:10.1126/science.aae0568)
